Assay outcomes as filed in PubChem BioAssay.
PPC-1+TRAIL kill: compounds killing PPC-1 cancer cells with TRAIL present, primary screen, TRAIL potentiator project, ATPLite luminescence, uHTS; PPC-1 cells + TRAIL, ATPLite viability luminescence; cell killing (% activity), % at 4 µM or 5 µM; 220,000 compounds, 0.41% hits; AID 1443, 2008;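 active = cell killing above 50% in the first pass at 4 µM, then a duplicate retest at 5 µM averaging 50% or more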
FLuc act counter: FLuc activators, initial screening, artefact control for FLuc-dependent activation tests, biochemical, ATPlite luminescence; Luciferin 4-monooxygenase (Photinus pyralis), P08659; activation factor at 10 µM; 200,000 tested, under 10 active; ATPlite luciferase biochemical, 10 min; 0 = ATP-free wells, 1 = DMSO control;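 active = luciferase activation factor, scaled between plate controls, of at least 2 with compound at 10 µM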
Target sequence (P08659 whole entry, looked up): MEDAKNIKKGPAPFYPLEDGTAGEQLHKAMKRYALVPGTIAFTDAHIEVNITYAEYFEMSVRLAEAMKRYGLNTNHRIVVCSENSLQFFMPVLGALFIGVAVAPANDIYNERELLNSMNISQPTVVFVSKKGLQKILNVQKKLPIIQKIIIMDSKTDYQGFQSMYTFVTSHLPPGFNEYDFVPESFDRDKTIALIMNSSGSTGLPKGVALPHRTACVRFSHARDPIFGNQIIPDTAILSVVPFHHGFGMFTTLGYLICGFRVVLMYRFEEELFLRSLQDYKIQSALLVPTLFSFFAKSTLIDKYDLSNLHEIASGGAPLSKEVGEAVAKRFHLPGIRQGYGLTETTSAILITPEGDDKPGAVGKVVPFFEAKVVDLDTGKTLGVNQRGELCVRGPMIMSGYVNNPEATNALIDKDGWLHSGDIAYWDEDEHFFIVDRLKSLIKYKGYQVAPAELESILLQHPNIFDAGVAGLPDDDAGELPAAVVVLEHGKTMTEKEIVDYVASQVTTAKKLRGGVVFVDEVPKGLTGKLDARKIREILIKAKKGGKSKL
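Material: Luciferase/luciferin reagent mix | Doses: Test compounds dosed from 2 mM stocks in 100% DMSO | Timing: 10 min incubation after luciferase reagent addition, room temperature | Measured by: Luminescence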
FLuc inh counter: firefly luciferase enzyme inhibitors, primary screen, artefact control for luciferase-based inhibitor screens, biochemical, luminescence, ATPLite; Luciferin 4-monooxygenase (Photinus pyralis), P08659; 10 min; inhibition, % at 10 µM; 200,000 compounds, 1.5% hits; AID 1006, 2008;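 active = inhibition above about 50% when tested at 10 µM, limit read from the data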
TRAIL sens C8: viability loss with TRAIL in NB7+C8 cells, primary screen, TRAIL sensitizer project, cell-based, ATPlite luminescence; AID 624354, 2012; 360,000 compounds, 1% hits; inhibition (viability loss, TRAIL sensitization), % at 10 µM;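 active = compounds causing at least 50% loss of cell viability in the single-dose screen, relative to plate controls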
Numbers stand for hits; - = inactive; . = not tested or not shown. Sampled rows, rich in hits. Any-hit rate of the full collection: about 1.6%.

SMILES | PPC-1+TRAIL kill | FLuc act counter | FLuc inh counter | TRAIL sens C8
Cc1cccc(-n2ncc3c(Nc4ccc(F)cc4)ncnc32)c1 | - | - | - | -
N/C(=N\OC(=O)c1ccccc1Cl)c1ccccc1 | - | - | 93.6 | 65.5
COCc1nnc(NC(=O)COc2ccc3c(c2)OCO3)s1 | . | . | . | -
COc1ccc2[nH]c(C(=O)Nc3cccc(C)n3)cc2c1 | - | . | . | 55
CN(C(=O)OC(C)(C)C)c1ccc(-c2nc3ccccc3s2)cc1 | . | . | . | 89
CCCCC1CCC(C(=O)N(CCCC)c2c(N)n(CCCC)c(=O)[nH]c2=O)CC1 (configuration not stated) | . | . | . | 71.9
COc1ccc(-c2nc3ccccn3c2C=O)cc1 | - | - | 61 | -
CC(/C=C/c1ccc(N(C)C)cc1)=N\N=C(/N)SC1CC(=O)N(c2ccc(C(=O)O)cc2)C1=O (configuration not stated) | 53.5 | - | 68.9 | -
Cc1cccc(Nc2ccccc2C(=O)OCC(=O)N2CCOCC2)c1C | - | - | - | -
CCc1noc(C)c1C(=O)Nc1ccc(Cl)c(S(=O)(=O)N2CCCCC2)c1 | . | . | . | -
S=C(NCc1ccccn1)Nc1ccc(Cl)cc1 | - | - | - | -
O=C(Nc1ccccc1)c1ccc2c(c1)OCCO2 | - | - | 64.9 | -
COc1ccc(-c2nn(-c3ccccc3)cc2C(=O)Nc2ccc(C(=O)O)cc2)cc1OC | . | . | . | -
O=C1c2c(O)ccc(O)c2C(=O)c2c(NCCNCCO)ccc(NCCNCCO)c21 | . | . | . | 82.4
O=C(COC(=O)COc1ccc(Cl)cc1)NCCNC(=O)COC(=O)COc1ccc(Cl)cc1 | . | . | . | -
Cc1ccccc1NC(=O)c1nc(S(C)(=O)=O)ncc1Cl | . | . | . | -
CC(=O)OC[C@]12CC[C@H]3[C@@](C)(CC[C@H]4C(C)(C)CCC[C@]34C)[C@@H]1CC(C1=CC(=O)OC1O)O2 (some centres not stated) | . | . | . | 84
CC1(C)N=C(N)N=C(N)N1c1ccc(OCC(=O)N2CCOCC2)c(Cl)c1 | . | . | . | 83
COc1ccc2nc(NC(=O)C3CCCN(S(=O)(=O)c4cccs4)C3)sc2c1 (configuration not stated) | - | - | - | -
COc1ccc(CC(=O)Nc2cc(NC(=O)Cc3ccc(OC)c(OC)c3)cc(C(=O)O)c2)cc1OC | - | - | - | -
Cc1ccc2nc(Cl)c3nnnn3c2c1 | - | - | - | 62
CCOC(=O)c1ccc(N=c2sc(C(=O)OC)cc(=O)n2-c2ccc(C(=O)OCC)cc2)cc1 | - | - | - | 65
COC(=O)c1ccc(O)cc1 | . | . | . | -
CCOC(=O)c1csc(N)c1-c1ccc([N+](=O)[O-])cc1 | - | . | . | -
O=C(Nc1ccccc1Cl)C(=O)c1cn(CC(=O)N2CCOCC2)c2ccccc12 | . | . | . | 53.6
SMILES | PPC-1+TRAIL kill | FLuc act counter | FLuc inh counter | TRAIL sens C8
Cc1ccc(C)c(OCc2nc(-c3cccnc3)no2)c1 | - | - | - | -
COc1ccc(N=C(N)N=C(N)N)c(OC)c1 | - | - | - | -
O=C(N/N=C/c1ccco1)c1ccc(OCc2ccccc2)cc1 | - | . | . | -
COc1ccc(C(=O)Nc2nc3ccccc3s2)c(OC)c1 | . | . | . | 91.8
CC(C)c1ccc(C(=O)NN2C(=O)C3CCCCC3C2=O)cc1 (configuration not stated) | - | - | 79.6 | -
O=C(Nc1ccccc1)Nc1ccc2ocnc2c1 | - | - | 61 | -
O=C(OCn1ncc(Br)c(Br)c1=O)c1ccccc1Cl | - | - | - | 93
Nc1nc(=S)c2[nH]cnc2[nH]1 | . | . | . | 75
CCOC(=O)c1cccc(N2C(N)=NC(N)=NC2(C)C)c1 | - | - | - | 67
O=c1[nH]c(N/N=C\c2ccc(F)cc2)nc2ccccc12 | - | - | 64.2 | -
O=C(NC(C(=O)N1CCCC1C(=O)O)=C1CCCCC1)c1ccccc1 (configuration not stated) | - | - | - | -
Cc1cc(C)nc(Nc2nc(-c3ccccc3)cs2)n1 | . | . | . | 77.0
Cc1ccc(-c2noc(-c3ccccc3Br)n2)cc1 | - | - | 67.3 | 51.3
Cc1[nH]cnc1C(=O)N/N=C/c1c(Cl)cccc1Cl | . | . | . | 59
CNC[C@@H](Cc1ccccc1)NC[C@@H](CC1CCCCC1)NCCCc1ccccc1 | . | . | . | 96
CCCn1cc(CN2CCC(Cc3cccc(F)c3)(C(=O)OCC)CC2)c(C)n1 | - | . | . | -
O=C(O)CSc1cc(NS(=O)(=O)c2ccc(Br)cc2)c2ccccc2c1O | . | . | . | 48.2
CN(C(=O)c1ccco1)c1nc2c(s1)CCCC2 | - | - | 77 | 59
Nc1nc(F)nc2c1ncn2[C@@H]1O[C@H](CO)[C@@H](O)[C@@H]1O | - | - | - | -
CCCC(CCC(=O)Nc1ccc(C(=O)OC)cc1)C(=O)O (configuration not stated) | - | - | - | -
COc1ccc(CN2CCNC(=O)C2CC(=O)N(C)Cc2ccncn2)c(OC)c1 (configuration not stated) | - | - | - | -
C=CCc1ccccc1OCC(=O)N/N=C/c1ccc(OC(C)=O)cc1OC(C)=O | - | - | - | 50
CCOC(=O)C1=C(N)n2c(s/c(=C\c3cccnc3)c2=O)=C(C#N)C1c1cccnc1 (configuration not stated) | . | . | . | -
O=C(/C=C/c1ccccc1)NC(=S)NNC(=O)Cc1cccs1 | - | - | - | -
O=c1[nH]c(-c2cccnc2)nc2sc(-c3ccccc3)cc12 | - | - | - | -
SMILES | PPC-1+TRAIL kill | FLuc act counter | FLuc inh counter | TRAIL sens C8
COCC(C)n1c(C)cc(C(=O)Cn2nc(C(=O)O)c3ccccc3c2=O)c1C (configuration not stated) | - | - | 71 | -
CC1(C(=O)NCc2ccco2)Cc2c(-c3cccc(C(F)(F)F)c3)ccnc2O1 (configuration not stated) | . | . | . | -
C/C(=N\OC(=O)c1ccc(F)cc1)c1nccs1 | - | - | 87 | -
CCc1ccc(C(=O)COC(=O)c2cc([N+](=O)[O-])ccc2NCCO)cc1 | - | - | - | -
COc1ccc(-c2csc(C3=C(O)CN(CCCN4CCCC4=O)C3=N)n2)cc1OC | - | - | 55.9 | -
C(=N\N1CCN(C(c2ccccc2)c2ccccc2)CC1)/c1ccc2c(c1)OCO2 | - | - | - | -
O=C(Nc1ccc(F)cc1)c1nc(S(=O)(=O)Cc2ccccc2)ncc1Cl | . | . | . | 92.3
COc1ccccc1C(=O)Nc1ccc(N2CCCCC2)cc1 | - | - | 71 | 58
O=C(c1ccco1)N1CCN(c2ncccn2)CC1 | - | - | - | -
c1cc(-c2nc3cc(Cc4ccc5oc(-c6ccncc6)nc5c4)ccc3o2)ccn1 | - | - | - | .
O=C(N/N=C/c1cccc([N+](=O)[O-])c1)c1cc(-c2ccccc2)nc2ccccc12 | - | - | - | -
O=C(NCc1ccc(Cl)cc1)C(=O)c1cn(CC(=O)N2CCOCC2)c2ccccc12 | . | . | . | -
COC(=O)Cc1ccc(NC(=S)N2CCCC(CO)C2)cc1 (configuration not stated) | 63 | - | 93 | 75
O=C(Nc1cccnc1)c1cc(-c2ccc(Cl)c(Cl)c2)on1 | . | . | . | -
COc1ncccc1-c1nnn(-c2ccc(F)cc2)n1 | - | - | 51 | -
